Activation data for 94 compounds are collected here from PubChem BioAssay AID504383 (The Scripps Research Institute Molecular Screening Center, 2011).

About 1,200 (48%) of roughly 2,500 compounds were called active.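 The calls were made as follows: active = mean activation above the low control average plus 3 SD, as set in the primary screen (cut at about 12% in these data); inactive = the rest.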 The set was probably picked from earlier hits. The list shows a part of the results.

The target of the experiment is Troponin I, cardiac muscle (Homo sapiens) + Troponin T, cardiac muscle (Homo sapiens) + Troponin C, slow skeletal and cardiac muscles (Homo sapiens) (UniProt P19429+P45379+P63316). Nature of the experiment: calcium sensitizers of cardiac thin filaments – biochemical, IANBD-TnC fluorescence, triplicate, confirmation (AID 504383).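 Also: 0% = DMSO at 0.472 mM calcium and 100% = DMSO at 2.9 mM calcium.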 The note with it: IANBD-labeled cardiac RTF, Ca2+ sensitivity fluorescence; at 7.2 µM; stronger effect = higher value; scaled from EC20 to saturating calcium; tested at EC20 calcium, 0.472 mM. The essentials:
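Assay system: labelled regulated thin filament protein complex; schedule: 15 min compound incubation with filaments at 25 °C; benchmarks: low control EC20 calcium, high control EC100 calcium; reagent: Ca2+ 0.472 mM, EC20 level; doses: one dose, 7.2 µM nominal; evaluation: fluorescence gain scaled between EC20 and EC100 calcium controls; signal: filament fluorescence intensity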
Take `COc1ccc(/C(C)=N/N2C(=O)c3ccccc3NC2c2ccc(O)c(OC)c2)cc1` (centres undefined): the activation was 9.34% (inactive).
`Cn1cccc1/C=C1\SC(=S)N(NC(=O)c2ccc(Cl)cc2)C1=O`: the activation was 16.8% (active).
As for `O=C(NCc1ccc(F)cc1)c1cccc2c1C(=O)c1ccc(N3CCC(Cc4ccccc4)CC3)cc1S2(=O)=O`, the activation was 4.35% (inactive).
Take `Cc1cc2nc3c(=O)n(CCc4ccccc4)c(=O)[nH]c3nc2cc1N`: the activation is 17.3% (active).
For `COc1ccccc1/C=C/CN1CCC(CO)(Cc2ccccc2)CC1` the value was 11.1% (inactive); for `Cc1ccc(C(C(=O)NC(C)(C)C)N(C(=O)c2csnn2)C2CC2)cc1` (centres undefined), 100% (active); for `Cc1ccccc1C(=O)c1cccn1CC(=O)NCCCN1CC(C)CC(C)C1` (centres undefined), 5.75% (inactive).
As to `C=CCN1C(=O)C(Cc2cccc(Cl)c2)S/C1=N/N=C/c1ccco1` (centres undefined), the activation is 6.48% (inactive).
For `O=C(Cc1c(F)cccc1Cl)Nc1nccs1` the value was 1.97% (inactive); for `CC(C)CNC(=S)NC(=O)c1ccccc1Cl`, 106% (active).
For `Oc1[nH]c2ccccc2c1N=Nc1cccc(Cl)c1` the value was 7.29% (inactive).
`N=c1c2c(ncn1Cc1ccco1)Oc1cc(O)ccc1C2c1ccccc1` (centres undefined): the activation is 127% (active).
For `CN1CCc2c(sc3c2C(=O)NC(c2cccs2)N3)C1` (centres undefined) the value was 9.65% (inactive); for `COC(=O)c1cnn2c(C(F)(F)F)cc(-c3ccco3)nc12`, 4.76% (inactive).
For `COc1ccc(-c2nc(/C=C3\C(C)=Nc4ccccc43)c(O)o2)cc1` the value was 12.1% (active); for `CCOc1ccc(C(C(=O)NC2CCCCC2)N(C(=O)Cc2cccs2)c2ccc(-n3cnnn3)c(OC)c2)cc1` (centres undefined), 3.97% (inactive).
For `Cc1ccc(Cn2cc(CCC(=O)O)c3ccccc32)cc1` the value was 16.7% (active); for `Cc1ccccc1C(=O)NCCCc1ccccc1`, 0.23% (inactive); for `Cc1cc(=O)c2c([nH]1)c(C)cc1[nH]c(C)c(C)c12`, 9.89% (inactive).
Regarding `N#CCCN(C(=O)c1ccco1)c1ccccc1`, the activation was 4250% (active).
Regarding `O=C(C1CCN(Cc2ccc(OCc3ccccc3)cc2)CC1)N1CCCC1`, the activation is -1.48% (inactive).
For `COc1cc(/C=C(\C#N)c2nc3ccccc3s2)ccc1OCC(=O)Nc1ccccc1` the value was 92.9% (active); for `CCCN(CCC)c1nc2c(C)cccn2c(=O)c1/C=C1/SC(=S)N(Cc2ccco2)C1=O`, 3.6% (inactive).
The same measure for `Cc1ccc(-n2nnnc2-c2cnc3cc4c(cc3c2C)OCO4)cc1`: 4.93% (inactive).
The same measure for `COc1ccccc1Nc1nc(N2CCOCC2)nc(N2CCOCC2)n1`: 7.77% (inactive); for `CC/C(=N/Nc1cccc(C)c1)c1cnnc(SC)n1`: 12.7% (active); for `C=CCn1cc(/C=C/c2cc[n+](C)cc2)c2ccccc21`: 5.8% (inactive).
In the case of `N#C/C(=C(/O)COC(=O)c1ccccc1O)c1nc2ccccc2s1`, the activation was 5.53% (inactive).
The same measure for `COc1ccc(/C=C2\Oc3cc(OCC(=O)N4CCC[C@H]4C(=O)O)ccc3C2=O)c(OC)c1`: 17.4% (active).
For `Cc1ccc(SCC(=O)OCC(=O)NCc2cccs2)cc1` the value was 12.8% (active); for `COc1cc(/C=C/C(O)=C/C(=O)/C=C/c2ccc(O)cc2)ccc1O`, 8.41% (inactive).
The same measure for `CCCCC1=CC2=C(c3ccco3)C(=O)C(C)(OC(=O)c3ccc(OC)cc3)C(=O)C2=CN1CCc1ccccn1` (centres undefined): 25.8% (active).
On to `O=C(Nc1nccs1)C1CCN(S(=O)(=O)c2ccccc2)CC1`, for which the activation is 1030% (active).
With `COc1ccc(-c2cc3ncc(-c4ccccc4)c(N)n3n2)cc1`, the activation was 15.2% (active).
With `CCCCNC(=O)Nc1nnc(-c2ccccc2)o1`, the activation is 10.1% (inactive).
For `CC(Sc1nnc(NCc2ccccc2)s1)C(=O)Nc1ccc2c(c1)C(=O)c1ccccc1C2=O` (centres undefined) the value was 137% (active); for `O=C(CN1C(=O)c2ccccc2C1=O)NCc1ccc(N2CCOCC2)cc1`, 12.4% (active).
On to `Cc1ccc(-c2csc(NC(=O)CSc3nc4ccccc4o3)n2)cc1`, for which the activation is 2.75% (inactive).
The same measure for `C=CCNC(=S)NNC(=O)c1ccc(OCC(C)C)cc1`: 4.58% (inactive).
The same measure for `O=C(Cn1ncc2c3ccccc3n(Cc3cccc(Cl)c3)c2c1=O)NCC1CCCO1` (centres undefined): 5.86% (inactive).
Turning to `COc1ccccc1N1CCN(c2ccc([N+](=O)[O-])cc2Cl)CC1`, the activation is 90.7% (active).
For `CCOc1ccc(N(C)c2ccc(/C=C3/SC(=S)NC3=O)cc2)cc1` the value was 20.5% (active); for `CCOc1ccc(C2CC(c3c(O)c4ccccc4oc3=O)=NN2c2ccccc2)cc1OC` (centres undefined), 22.3% (active).
For `CN(C)C(=O)CN1C(=O)C2CCCCN2C(=O)c2ccccc21` (centres undefined), the activation was 9.05% (inactive).
Consider `Cc1cccc(/C=N/NC(=O)C(C)Nc2cccc3ccccc23)n1` (centres undefined), for which the activation is 46.1% (active).
Consider `CCOC(=O)N1CCC(NC(=O)c2cnn3c2NC(c2ccco2)CC3C(F)(F)F)CC1` (centres undefined), for which the activation is 18% (active).
For `O=C1NCCCCC1NS(=O)(=O)c1cccc(C(F)(F)F)c1` (centres undefined) the value was 7.86% (inactive).
Consider `O=C(Nc1ccc(S(=O)(=O)Nc2ncccn2)cc1)c1nn(Cc2ccccc2)c(=O)c2ccccc12`, for which the activation was 736% (active).
For `CCOc1ccccc1C=NNC(=O)CCCCC(=O)NN=Cc1ccccc1OCC` the value was 6.22% (inactive); for `O=C(Oc1cc2oc(=O)c3c(c2cc1Cl)CCCC3)c1cccs1`, 1.37% (inactive); for `COc1c(O)cccc1-c1nnn(CCC(=O)OCC(=O)c2ccccc2)n1`, 53.4% (active).
For `O=C(Nc1ccc(Cl)cn1)C1CCN(S(=O)(=O)c2cccs2)CC1` the value was 242% (active); for `N#C/C(=C\c1c[nH]c2ccccc12)C(=O)Nc1ncc(Cc2ccc(Cl)cc2Cl)s1`, 30.3% (active); for `Cc1cc(C)c[n+](-c2[nH]c(=O)sc2/C=N/NC([S-])=Nc2ccccc2)c1`, -0.42% (inactive).
For `COc1ccc(C2C(C#N)=C(N)SC(N)=C2C#N)cc1OC`, the activation is 6.65% (inactive).
For `NC(=O)c1ccc(NC(=O)COC(=O)c2c3c(nc4ccccc24)/C(=C\c2ccc4c(c2)OCO4)CCC3)cc1` the value was 11.7% (active); for `Cc1ccc(-c2noc(-c3c(C)noc3C)n2)cc1`, 9.16% (inactive).
With `N#CC1CC(c2ccc([N+](=O)[O-])cc2)=NN1c1ccc([N+](=O)[O-])cc1` (centres undefined), the activation was 6.69% (inactive).
For `Cc1ccc2oc3c(SCc4nc5ccccc5[nH]4)nc(C)nc3c2c1` the value was 21.2% (active); for `CCOc1c2ccc(C(=O)NCCc3cccs3)cc2nn1CC`, 9.3% (inactive); for `CCCc1cc(=O)oc2c3c(cc(OCC(=O)N[C@@H](CSC)C(=O)O)c12)OC(C)(C)CC3`, 42% (active).
On to `O=c1oc2c(CN3CCCCC3)c(O)ccc2cc1-c1nc2ccccc2[nH]1`, for which the activation was 224% (active).
The same measure for `CN1CCN(S(=O)(=O)c2cccc(C(=O)Oc3cccc(Br)c3)c2)CC1`: 11.4% (inactive); for `O=C(Nc1cccc(Cl)c1)c1cc(S(=O)(=O)NCCc2ccc(Cl)cc2)ccc1F`: 13.9% (active); for `CC(C)OC(=O)CN1C(=O)S/C(=C/c2ccc(N3CCCCC3)o2)C1=O`: 13% (active).
Take `Cc1cc(C)n2nc3nc4c(cc3c2n1)CCCC4`: the activation is 89.3% (active).
The same measure for `CC(C)NC(=S)N/N=C/c1sc(N2CCCCC2)nc1-c1cccs1`: 11.2% (inactive).
Consider `COc1cccc(C(=O)Nc2cc(C(=O)NCc3ccc(C)cc3)ccc2N2CCC3(CC2)CC(c2cccc(Br)c2)=NO3)c1`, for which the activation is 5.62% (inactive).
On to `N#C/C(=C\c1ccc(N2CCCCC2)o1)C(=O)Nc1cccc(Br)c1`, for which the activation is 5.9% (inactive).
Take `COc1ccc(OC)c(/C=c2\sc3nc(-c4cccs4)nn3c2=O)c1`: the activation is 9.45% (inactive).
The same measure for `CCOC(=O)c1cc2n(c1N)-c1ccccc1C2=O`: 71.8% (active); for `CCCNC(=O)Cn1c(=O)/c(=C\c2ccc(-c3ccc([N+](=O)[O-])cc3)o2)s/c1=C\C(=O)C(C)(C)C`: 28.6% (active).
The same measure for `Cc1oc2c(cc(NS(=O)(=O)c3ccc(C(C)C)cc3)c3ccccc32)c1C(=O)O`: 9.7% (inactive); for `CCOC(=O)c1sc(N)c(C#N)c1COC(=O)CNC(=O)c1ccccc1`: 8.8% (inactive).
Consider `CCN(CC)c1ccc(-c2sc(Nc3ccccc3)n[n+]2-c2ccc(F)cc2)cc1`, for which the activation is 18.7% (active).
The same measure for `Cc1ccc(/C=C2\Oc3c(ccc(O)c3CN3CCN(CCO)CC3)C2=O)cc1`: 34.7% (active); for `COc1ccc(OCC(=O)OCCNC(=O)c2cccnc2)cc1`: 5.53% (inactive).
The same measure for `CCC(=Cc1ccccc1OC)c1ccncc1`: 17.2% (active); for `COCCNC(=O)C(c1ccc(C)o1)N(Cc1ccc(F)cc1)C(=O)Cn1nnc2ccccc21` (centres undefined): 4.47% (inactive).
For `N#CC1=C(N)SC(N)=C(C#N)C1c1cccc(O)c1` the value was 6.27% (inactive).
`COc1ccc(C(=O)c2sc3nc(C)cc(-c4cccs4)c3c2N)cc1OC`: the activation is 4.99% (inactive).
For `Cc1ccc(NC2OC(C(O)CO)C(O)C2O)cc1[N+](=O)[O-]` (centres undefined) the value was 8.56% (inactive); for `Cc1cc(C)nc(SCCCNCc2ccc(Br)cc2)n1`, 9.74% (inactive).
The same measure for `CC(C)Sc1nc2ccc(Br)cc2[nH]1`: 56.5% (active).
For `C[C@@H]1CC=C[C@H]2[C@H]1C(=O)N(Cc1ccccc1)[C@H]2c1ccc(-c2cc3ccccc3s2)cc1F`, the activation is 3.06% (inactive).
The same measure for `Cc1nn(C)c(NC(=O)c2ccccc2Cl)c1Cl`: 59.1% (active).
The same measure for `Cc1nc2ccccc2n2c(O)c(CC(=O)O)cc12`: 15.2% (active); for `O=C(CSc1nnc(-c2ccco2)o1)NC1CCCCC1`: 6.06% (inactive); for `CC(C(=O)c1ccc(Br)cc1)[n+]1cccc2ccccc21` (centres undefined): 64.2% (active).
As for `COc1ccc(C(=O)Nc2ccccc2-c2ccccc2)cc1Cl`, the activation was 11% (inactive).
In the case of `Cn1ncc(Cl)c1C(=O)Nc1cccc(Cl)c1`, the activation was 5.51% (inactive).
As to `CCOC(=O)CCC(=O)NCc1ccc2c(c1)cc(C)n2C`, the activation is 11.9% (active).
For `COc1cc(OC)c(OC)cc1/C=C/C(=O)c1ccc(NS(=O)(=O)c2ccc(C)cc2)cc1` the value was 8.63% (inactive); for `C#CC[N+](C)(C)CCCCCCCCCC`, 45.3% (active).
